Data as given in the RNAGym collection of RNA variant scans (doi:10.1126/science.aae0568).
Variants at the floor of the assay were thinned out.

B1: tRNA (parent)
chain: GUUCCGUUGGCGUAAUGGUAACGCGUCUCCCUCCUAAGGAGAAGACUGCGGGUUCGAGUCCCGUACGGAACG

Variants of: B1
Test: yeast fitness relative to wild type (ratio to wild type); higher = fitter; tRNA-Arg(CCU), competitive growth, 37 C, YPD
Summary of the method: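 Start and end populations of a pooled competition were compared by 100-nucleotide paired-end sequencing of gene amplicons. The Saccharomyces cerevisiae strains carried tRNA-Arg(CCU) gene variants at the native genomic locus, synthesised with a 3% per-site mutation rate at 69 sites, and competed in YPD at 37°C for 24 hours in six parallel replicates. Darwinian fitness relative to wild type was based on the change in genotype frequencies. Genotypes required ≥ 100 starting reads, and estimates < 0.5 were set to 0.5.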

C27A A45C C49A C61U and U26C C66G G68C cannot be ordered by yeast fitness: no more than 0.5 for the first, no more than 0.5 for the second.

First: U26C U28G C34U G38A
Second: C27A A40C C46A
The yeast fitness of the first is lower: no more than 0.5 for the first, 0.597 for the second.

U26C U28C A36C and U26G G56A G68U A69U cannot be ordered by yeast fitness: no more than 0.5 for the first, no more than 0.5 for the second.

Compared with U26C C31U C46A G48C A57U, U26A C49U G58A is lower in yeast fitness: 0.649 for the first, no more than 0.5 for the second.

U26C C29G A65G C66G G68C and U26C U28A C29G A69U cannot be ordered by yeast fitness: no more than 0.5 for the first, no more than 0.5 for the second.

Going from U26A G68C to U26A G68A, the yeast fitness falls from 0.82 to 0.779.

Compared with U26A C55G, U26C A37G C60A is lower in yeast fitness: 0.571 for the first, no more than 0.5 for the second.

C27A A40G A42U C61G and U26A G39C G48A C60G cannot be ordered by yeast fitness: no more than 0.5 for the first, no more than 0.5 for the second.

Compared with C27A A36G A70U, U26C C27G G68C is lower in yeast fitness: 0.561 for the first, no more than 0.5 for the second.

First: U26A U28C C30G A37C
Second: C27A A45C G68A
The yeast fitness of the first is lower: no more than 0.5 for the first, 0.619 for the second.

Going from U26C C29G G68C to U26G C30A G68C, the yeast fitness falls from 0.558 to 0.531.

U26G C33G C34G A40U G68A and U26C G50A U59A G67C cannot be ordered by yeast fitness: no more than 0.5 for the first, no more than 0.5 for the second.

Going from U26C C33G A42C G67C to U26C U32A C34U G38C, the yeast fitness rises from no more than 0.5 to 0.525.

Compared with U26G G41A, U26G A42C is higher in yeast fitness: 0.794 for the first, 1.03 for the second.

U26C A37C A40U A57C U64G and U26A U35C A45U A65C cannot be ordered by yeast fitness: no more than 0.5 for the first, no more than 0.5 for the second.

U26G A37C A42G G44C A45G C49U A65U and U26C A40C A43G G44A cannot be ordered by yeast fitness: no more than 0.5 for the first, no more than 0.5 for the second.

U26A G41A C66A and U26A G38C U47G cannot be ordered by yeast fitness: no more than 0.5 for the first, no more than 0.5 for the second.

First: U26C C27G
Second: U26C C27U
The yeast fitness of the first is lower: 0.588 for the first, 1.02 for the second.

Compared with U26C U32C C66U, U26A U47G U54C is lower in yeast fitness: 0.676 for the first, no more than 0.5 for the second.

First: U26G C29A C30G C31G U59A
Second: U26C C30U C60A
The yeast fitness of the first is higher: 0.533 for the first, no more than 0.5 for the second.

Going from U26C U59G to U26C C66G A69C, the yeast fitness falls from 0.862 to no more than 0.5.

Compared with U26C G48A C55U, U26G A70C is higher in yeast fitness: 0.561 for the first, 0.924 for the second.

Compared with U26G C66G, U26C G58C A69C is higher in yeast fitness: 0.677 for the first, 0.697 for the second.

Compared with U26G C30U G52A, U26C C33G U54C is lower in yeast fitness: 0.519 for the first, no more than 0.5 for the second.

First: U26A C49U C60U A69G
Second: U26C A45U
The yeast fitness of the first is lower: no more than 0.5 for the first, 0.716 for the second.

Going from U26C C30G G41A G56A C60G C62U G68A to C27A C30U, the yeast fitness rises from no more than 0.5 to 0.7.

Going from C27A C30G to U26C C27U G67C, the yeast fitness rises from 0.634 to 0.713.

Going from U26A U47G C49G A69C to C27A A43C G44U, the yeast fitness rises from no more than 0.5 to 0.514.

Compared with U26C A45U U53A U59A, C27A C30A C66A is higher in yeast fitness: 0.512 for the first, 0.561 for the second.

First: U26A C62U G67A
Second: U26G G39C G58A C66U
The yeast fitness of the first is higher: 0.648 for the first, no more than 0.5 for the second.

Going from U26G C46G A65C to U26C C55A, the yeast fitness rises from 0.563 to 0.65.

Compared with U26C C55G, U26C C61U U64A is lower in yeast fitness: 0.59 for the first, 0.526 for the second.

Compared with U26A U35G A37U G56C A65G, U26G A42C C61U is higher in yeast fitness: no more than 0.5 for the first, 0.684 for the second.

First: U26A U32C A57C G67A A69U
Second: U26C C34A
The yeast fitness of the first is lower: no more than 0.5 for the first, 0.817 for the second.

Compared with U26C G44A G68U, U26G A36U U47G C62U G68C is lower in yeast fitness: 0.533 for the first, no more than 0.5 for the second.

First: C27A A43U
Second: C27A A43C
The yeast fitness of the first is higher: 1.03 for the first, 0.939 for the second.

Compared with C27A A43G, U26A G48A C49G is lower in yeast fitness: 0.778 for the first, 0.552 for the second.

U26G G67C G68A and C27A C29U C61U cannot be ordered by yeast fitness: no more than 0.5 for the first, no more than 0.5 for the second.

Going from U26G U32C to U26C U35C C49U A57U, the yeast fitness falls from 0.821 to 0.656.

Going from U26C U28C A70G to U26G C29G C62U A70G, the yeast fitness falls from 0.73 to 0.61.

Going from C27A C29U C49U to U26G C27U A69U, the yeast fitness rises from no more than 0.5 to 0.696.

U26C C27G C60U and U26C U28C C34G U59A A65U cannot be ordered by yeast fitness: no more than 0.5 for the first, no more than 0.5 for the second.
